Experimental data as given in ChEMBL document CHEMBL1139946, “1-Aryl-4,6-dihydropyrazolo[4,3-d][1]benzazepin-5(1H)-ones: a new class of antiproliferative agents with selectivity for human leukemia and breast cancer cell lines” (Eur J Med Chem, 2007).
pIC50: −log10 of the molar value.

Assays:
MCF7 = test: Antiproliferative activity against human MCF7 cells at 100 uM after 48 hrs relative to control; type: functional; settings: MCF7, 48 h
Outline: (§1)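 NCI three-cell-line prescreen (MCF7 breast, NCI-H460 non-small cell lung, SF-268 CNS). Cells inoculated and preincubated in microtiter plates, then exposed to test agent at 10^-4 M for 48 h. Alamar blue end-point read-out. Growth of treated cells expressed as percent of untreated control cells.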

[1] = target: T1, Aurora kinase A (Homo sapiens) (UniProt O14965); test: Inhibition of aurora A at 10 uM
T1 sequence (whole entry): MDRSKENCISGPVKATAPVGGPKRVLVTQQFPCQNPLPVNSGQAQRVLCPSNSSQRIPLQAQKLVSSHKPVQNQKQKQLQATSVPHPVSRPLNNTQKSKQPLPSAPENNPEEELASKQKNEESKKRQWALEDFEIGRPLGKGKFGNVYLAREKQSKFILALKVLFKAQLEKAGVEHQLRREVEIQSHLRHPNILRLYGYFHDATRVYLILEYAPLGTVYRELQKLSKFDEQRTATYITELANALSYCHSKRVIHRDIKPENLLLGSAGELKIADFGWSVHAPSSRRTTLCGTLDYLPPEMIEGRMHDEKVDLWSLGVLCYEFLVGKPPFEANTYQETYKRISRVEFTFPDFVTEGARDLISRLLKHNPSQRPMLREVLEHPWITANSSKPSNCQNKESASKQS

[2] = target: Insulin-like growth factor 1 receptor (Homo sapiens) (UniProt P08069); test: Inhibition of IGF1R at 10 uM
[3] = target: Focal adhesion kinase 1 (Homo sapiens) (UniProt Q05397); test: Inhibition of FAK at 10 uM
[4] = target: Angiopoietin-1 receptor (Homo sapiens) (UniProt Q02763); test: Inhibition of TIE2 at 10 uM
Homo sapiens [5] = species: Homo sapiens; test: Inhibition of CDK4/cyclinD1 at 10 uM
[6] = target: Aurora kinase B (Homo sapiens) (UniProt Q96GD4); test: Inhibition of aurora B at 10 uM
[7] = target: Platelet-derived growth factor receptor beta (Homo sapiens) (UniProt P09619); test: Inhibition of PDGFRbeta at 10 uM
[8] = target: Serine/threonine-protein kinase PAK 4 (Homo sapiens) (UniProt O96013); test: Inhibition of PAK4 at 10 uM
[9] = target: Serine/threonine-protein kinase PLK1 (Homo sapiens) (UniProt P53350); test: Inhibition of PLK1 at 10 uM
[10] = target: Vascular endothelial growth factor receptor 2 (Homo sapiens) (UniProt P35968); test: Inhibition of VEGFR2 at 10 uM
Homo sapiens [11] = species: Homo sapiens; test: Inhibition of CK2-alpha1 at 10 uM
SF-268 = test: Antiproliferative activity against human SF268 cells at 100 uM after 48 hrs relative to control; type: functional; settings: SF-268, 48 h; outline: as §1
[12] = target: Hepatocyte growth factor receptor (Homo sapiens) (UniProt P08581); test: Inhibition of MET at 10 uM
[13] = target: Cyclin-dependent kinase 4 (Homo sapiens, UniProt P11802); test: Inhibition of CDK4
[14] = target: Receptor tyrosine-protein kinase erbB-2 (Homo sapiens) (UniProt P04626); test: Inhibition of ERBB2 at 10 uM
[15] = target: Proto-oncogene tyrosine-protein kinase Src (Homo sapiens) (UniProt P12931); test: Inhibition of SRC at 10 uM
MDA-MB-435 = test: Antitumor activity against human MDA-MB435 cells after 48 hrs by sulforhodamine B protein assay; type: functional; settings: MDA-MB-435, 48 h
Outline: (§2)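 Part of the NCI 60-cell-line screen. Compounds tested at five concentrations (10^-8 to 10^-4 M) with continuous exposure for 48 h. Cell growth read by sulforhodamine B protein assay, with percent growth from optical density of treated versus untreated control cultures. GI50 is the concentration giving 50% net growth inhibition.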

K562 = test: Antitumor activity against human K562 cells after 48 hrs by sulforhodamine B protein assay; type: functional; settings: K562, 48 h; outline: as §2
[16] = target: Vascular endothelial growth factor receptor 3 (Homo sapiens, UniProt P35916); test: Inhibition of VEGFR3
[17] = target: Epidermal growth factor receptor (Homo sapiens) (UniProt P00533); test: Inhibition of EGFR at 10 uM

Serine/threonine-protein kinase PAK 4 (Homo sapiens), sequence (O96013 whole entry, looked up): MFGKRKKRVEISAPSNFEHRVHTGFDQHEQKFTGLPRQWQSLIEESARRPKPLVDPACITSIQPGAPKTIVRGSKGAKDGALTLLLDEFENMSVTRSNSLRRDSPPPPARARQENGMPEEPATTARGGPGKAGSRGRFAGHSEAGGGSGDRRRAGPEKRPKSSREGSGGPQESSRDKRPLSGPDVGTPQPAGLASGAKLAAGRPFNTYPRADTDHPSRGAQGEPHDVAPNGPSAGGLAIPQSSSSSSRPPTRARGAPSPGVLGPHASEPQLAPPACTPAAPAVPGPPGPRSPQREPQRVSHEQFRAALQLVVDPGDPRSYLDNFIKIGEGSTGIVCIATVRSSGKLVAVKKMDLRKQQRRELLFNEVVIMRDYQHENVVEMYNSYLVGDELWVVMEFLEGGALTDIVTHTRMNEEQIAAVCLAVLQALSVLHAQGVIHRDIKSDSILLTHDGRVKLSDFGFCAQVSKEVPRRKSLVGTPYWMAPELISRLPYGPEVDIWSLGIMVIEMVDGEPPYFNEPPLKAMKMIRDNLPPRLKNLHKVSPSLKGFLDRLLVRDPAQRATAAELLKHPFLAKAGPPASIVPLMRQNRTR
Aurora kinase B (Homo sapiens), sequence (Q96GD4 whole entry): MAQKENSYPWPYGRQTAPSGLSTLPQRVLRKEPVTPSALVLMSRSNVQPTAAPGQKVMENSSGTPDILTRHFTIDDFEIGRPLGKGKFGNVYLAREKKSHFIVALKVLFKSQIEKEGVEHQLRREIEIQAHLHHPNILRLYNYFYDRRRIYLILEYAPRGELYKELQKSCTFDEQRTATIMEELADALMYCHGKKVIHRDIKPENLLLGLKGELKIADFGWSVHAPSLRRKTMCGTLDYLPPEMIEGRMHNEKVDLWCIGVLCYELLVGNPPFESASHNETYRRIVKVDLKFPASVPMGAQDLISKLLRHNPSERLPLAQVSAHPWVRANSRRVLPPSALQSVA
Angiopoietin-1 receptor (Homo sapiens), sequence (Q02763 whole entry): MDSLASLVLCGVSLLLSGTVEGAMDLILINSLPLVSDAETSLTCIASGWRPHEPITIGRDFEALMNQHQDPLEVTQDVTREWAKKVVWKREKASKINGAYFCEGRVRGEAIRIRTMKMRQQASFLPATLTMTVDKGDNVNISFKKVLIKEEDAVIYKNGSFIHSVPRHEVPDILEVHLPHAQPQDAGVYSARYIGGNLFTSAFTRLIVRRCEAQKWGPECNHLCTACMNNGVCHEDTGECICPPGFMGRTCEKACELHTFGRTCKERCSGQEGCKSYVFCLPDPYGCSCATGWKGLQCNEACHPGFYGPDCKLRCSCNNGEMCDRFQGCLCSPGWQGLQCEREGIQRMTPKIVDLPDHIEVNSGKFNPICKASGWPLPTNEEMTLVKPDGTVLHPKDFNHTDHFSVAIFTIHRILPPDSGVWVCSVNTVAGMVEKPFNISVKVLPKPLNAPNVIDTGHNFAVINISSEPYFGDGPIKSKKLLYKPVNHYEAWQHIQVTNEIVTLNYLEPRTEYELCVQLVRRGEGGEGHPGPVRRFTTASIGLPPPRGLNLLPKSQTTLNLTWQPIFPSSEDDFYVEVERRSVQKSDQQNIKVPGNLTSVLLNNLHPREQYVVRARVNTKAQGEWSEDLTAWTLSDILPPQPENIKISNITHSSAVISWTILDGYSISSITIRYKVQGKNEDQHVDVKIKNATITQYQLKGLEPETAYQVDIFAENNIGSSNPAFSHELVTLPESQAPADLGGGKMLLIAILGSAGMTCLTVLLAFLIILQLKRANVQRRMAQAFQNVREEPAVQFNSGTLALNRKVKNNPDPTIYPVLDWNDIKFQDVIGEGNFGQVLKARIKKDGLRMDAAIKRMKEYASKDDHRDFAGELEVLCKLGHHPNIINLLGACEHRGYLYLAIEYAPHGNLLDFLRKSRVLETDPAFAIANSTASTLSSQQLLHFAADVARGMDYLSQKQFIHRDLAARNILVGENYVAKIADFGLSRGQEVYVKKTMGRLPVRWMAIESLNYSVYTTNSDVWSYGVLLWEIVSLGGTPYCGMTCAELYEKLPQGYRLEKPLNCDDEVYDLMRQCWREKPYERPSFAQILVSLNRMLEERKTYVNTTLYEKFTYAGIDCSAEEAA
Proto-oncogene tyrosine-protein kinase Src (Homo sapiens), sequence (P12931 2-536 limits assumed): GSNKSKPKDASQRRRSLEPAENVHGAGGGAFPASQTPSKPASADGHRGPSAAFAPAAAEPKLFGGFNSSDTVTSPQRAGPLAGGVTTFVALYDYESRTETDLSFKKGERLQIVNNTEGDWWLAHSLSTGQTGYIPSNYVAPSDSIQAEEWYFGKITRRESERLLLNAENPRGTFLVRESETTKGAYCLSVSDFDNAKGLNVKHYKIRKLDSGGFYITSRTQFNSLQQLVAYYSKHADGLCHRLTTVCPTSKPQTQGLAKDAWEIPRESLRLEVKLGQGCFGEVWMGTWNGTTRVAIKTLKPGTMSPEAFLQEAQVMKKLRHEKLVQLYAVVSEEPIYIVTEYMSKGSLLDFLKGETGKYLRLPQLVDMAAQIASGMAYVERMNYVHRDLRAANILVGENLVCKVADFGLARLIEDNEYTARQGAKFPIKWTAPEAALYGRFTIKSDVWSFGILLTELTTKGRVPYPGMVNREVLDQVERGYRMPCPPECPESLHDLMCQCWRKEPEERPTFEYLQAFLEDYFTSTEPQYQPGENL
Platelet-derived growth factor receptor beta (Homo sapiens), sequence (P09619 whole entry): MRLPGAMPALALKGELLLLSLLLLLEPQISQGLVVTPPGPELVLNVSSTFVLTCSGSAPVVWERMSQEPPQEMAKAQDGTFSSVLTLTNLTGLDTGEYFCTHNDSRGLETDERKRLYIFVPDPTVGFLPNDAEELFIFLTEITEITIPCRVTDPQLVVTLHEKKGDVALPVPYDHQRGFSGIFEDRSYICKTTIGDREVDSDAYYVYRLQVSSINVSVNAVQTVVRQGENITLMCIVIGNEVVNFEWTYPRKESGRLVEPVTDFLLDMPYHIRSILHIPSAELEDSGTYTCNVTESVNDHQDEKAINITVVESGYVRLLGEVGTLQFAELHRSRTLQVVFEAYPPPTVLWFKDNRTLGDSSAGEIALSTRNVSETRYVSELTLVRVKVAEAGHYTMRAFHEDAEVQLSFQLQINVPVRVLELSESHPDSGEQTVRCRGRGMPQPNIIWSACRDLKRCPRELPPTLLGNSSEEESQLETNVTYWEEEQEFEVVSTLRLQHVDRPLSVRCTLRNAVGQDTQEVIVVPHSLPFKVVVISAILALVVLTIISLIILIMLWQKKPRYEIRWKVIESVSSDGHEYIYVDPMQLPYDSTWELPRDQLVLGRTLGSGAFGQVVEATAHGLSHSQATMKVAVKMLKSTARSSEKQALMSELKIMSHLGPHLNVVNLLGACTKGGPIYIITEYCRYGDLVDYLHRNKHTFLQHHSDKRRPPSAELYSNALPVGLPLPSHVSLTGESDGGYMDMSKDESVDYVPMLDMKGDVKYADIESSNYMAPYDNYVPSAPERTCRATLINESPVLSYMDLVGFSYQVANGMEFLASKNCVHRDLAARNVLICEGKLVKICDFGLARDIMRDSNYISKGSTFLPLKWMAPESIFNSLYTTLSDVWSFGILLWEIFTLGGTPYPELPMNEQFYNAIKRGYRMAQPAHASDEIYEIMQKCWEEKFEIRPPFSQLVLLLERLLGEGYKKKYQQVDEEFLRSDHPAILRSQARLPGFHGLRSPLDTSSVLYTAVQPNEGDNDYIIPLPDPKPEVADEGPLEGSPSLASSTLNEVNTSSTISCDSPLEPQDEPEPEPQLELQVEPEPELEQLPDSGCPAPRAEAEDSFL
Vascular endothelial growth factor receptor 2 (Homo sapiens), sequence (P35968 whole entry): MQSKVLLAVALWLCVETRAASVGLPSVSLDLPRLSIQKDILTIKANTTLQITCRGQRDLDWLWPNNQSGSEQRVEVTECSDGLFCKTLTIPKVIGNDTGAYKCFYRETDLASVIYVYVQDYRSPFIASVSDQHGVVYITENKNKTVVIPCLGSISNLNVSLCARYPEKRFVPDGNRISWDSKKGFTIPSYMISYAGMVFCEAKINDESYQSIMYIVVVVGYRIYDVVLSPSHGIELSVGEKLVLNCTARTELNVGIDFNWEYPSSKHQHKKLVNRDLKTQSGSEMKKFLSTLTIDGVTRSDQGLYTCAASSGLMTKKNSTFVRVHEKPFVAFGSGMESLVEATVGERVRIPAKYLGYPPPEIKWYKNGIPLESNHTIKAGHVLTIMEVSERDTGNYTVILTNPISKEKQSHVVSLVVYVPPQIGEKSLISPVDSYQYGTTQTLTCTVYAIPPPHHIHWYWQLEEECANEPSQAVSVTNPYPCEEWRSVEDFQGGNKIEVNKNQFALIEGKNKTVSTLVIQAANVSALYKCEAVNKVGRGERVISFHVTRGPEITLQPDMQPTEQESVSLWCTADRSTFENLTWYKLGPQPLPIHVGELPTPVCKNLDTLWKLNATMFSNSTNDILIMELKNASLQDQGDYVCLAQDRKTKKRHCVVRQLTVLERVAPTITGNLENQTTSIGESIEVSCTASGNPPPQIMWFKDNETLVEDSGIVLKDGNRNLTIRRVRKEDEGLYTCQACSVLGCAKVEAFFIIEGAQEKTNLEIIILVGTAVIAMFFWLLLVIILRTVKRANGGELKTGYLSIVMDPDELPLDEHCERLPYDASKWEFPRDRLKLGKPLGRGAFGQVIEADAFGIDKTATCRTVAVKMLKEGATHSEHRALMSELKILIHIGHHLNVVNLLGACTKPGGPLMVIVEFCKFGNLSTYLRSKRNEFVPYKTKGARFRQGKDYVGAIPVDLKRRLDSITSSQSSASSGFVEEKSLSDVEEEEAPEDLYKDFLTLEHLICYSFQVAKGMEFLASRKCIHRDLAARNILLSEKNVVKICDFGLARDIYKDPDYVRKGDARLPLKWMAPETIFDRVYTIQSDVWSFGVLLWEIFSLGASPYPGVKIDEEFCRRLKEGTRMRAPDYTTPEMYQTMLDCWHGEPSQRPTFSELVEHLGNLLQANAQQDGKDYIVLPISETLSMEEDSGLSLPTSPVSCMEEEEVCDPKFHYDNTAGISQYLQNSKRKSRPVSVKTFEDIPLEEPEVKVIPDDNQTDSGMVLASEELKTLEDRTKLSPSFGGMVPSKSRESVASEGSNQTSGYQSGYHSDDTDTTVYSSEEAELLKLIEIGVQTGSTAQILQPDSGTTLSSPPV

SMILES	inhibition [1] [%]	inhibition [2] [%]	inhibition [3] [%]	inhibition [4] [%]	inhibition (Homo sapiens [5]) [%]	inhibition [6] [%]	inhibition [7] [%]	inhibition [8] [%]	inhibition [9] [%]	inhibition [10] [%]	inhibition (Homo sapiens [11]) [%]	inhibition [12] [%]	inhibition [14] [%]	inhibition [15] [%]	GI50 (MDA-MB-435) [µM]	GI50 (K562) [µM]	growth, % of control at 100 µM (MCF7) [%]	growth, % of control at 100 µM (SF-268) [%]	also measured
O=C1Cc2cnn(-c3cccc(Cl)c3)c2-c2ccccc2N1	< 40	< 40	< 40	< 40	> 40	< 40	< 40	< 40	< 40	< 40	< 40	< 40	< 40	< 40			64	101	pIC50 [13]: < 5.00
Cc1ccc(-n2ncc3c2-c2ccccc2NC(=O)C3)cc1	< 40	< 40	< 40	< 40	< 40	< 40	< 40	< 40	< 40	< 40	< 40	< 40	< 40	< 40	2.09	1.78	57	95	
O=C1Cc2cnn(-c3ccc(Br)cc3)c2-c2ccccc2N1	< 40	< 40	< 40	< 40	< 40	< 40	< 40	< 40	< 40	< 40	< 40	< 40	< 40	< 40	1.91	4.07	51	98	
O=C1Cc2cnn(-c3cc(Cl)cc(Cl)c3)c2-c2ccccc2N1	< 40	< 40	< 40	< 40	< 40	< 40	< 40	< 40	< 40	< 40	< 40	< 40	< 40	< 40	< 0.01	< 0.01	40	62	
O=C1Cc2cnn(-c3ccc(C(F)(F)F)cc3)c2-c2ccccc2N1	< 40	< 40	< 40	< 40	< 40	< 40	< 40	< 40	< 40	< 40	< 40	< 40	< 40	< 40	11.2	12.6	52		
O=C1Cc2cnn(-c3ccc([N+](=O)[O-])cc3)c2-c2ccccc2N1	< 40	< 40	< 40	< 40	< 40	< 40	< 40	< 40	< 40	< 40	< 40	< 40	< 40	< 40			55	62	
O=C1Cc2cnn(-c3ccc(F)cc3F)c2-c2ccccc2N1	< 40	< 40	< 40	< 40	< 40	< 40	< 40	< 40	< 40	< 40	< 40	< 40	< 40	< 40			61	98	
COc1ccc(-n2ncc3c2-c2ccccc2NC(=O)C3)cc1	< 40	< 40	< 40	< 40	< 40	< 40	< 40	< 40	< 40	< 40	< 40	< 40	< 40	< 40	0.025	0.35	60	88	
CC(C)(C)c1ccc(-n2ncc3c2-c2ccccc2NC(=O)C3)cc1	< 40	< 40	< 40	< 40	< 40	< 40	< 40	< 40	< 40	< 40	< 40	< 40	< 40	< 40	18.6	31.6	130		pIC50 [16]: < 5.00

More lines, main results first:

inhibition [1] [%]	inhibition [2] [%]	inhibition [3] [%]	inhibition [4] [%]	inhibition (Homo sapiens [5]) [%]	inhibition [6] [%]	inhibition [7] [%]	inhibition [8] [%]	inhibition [9] [%]	inhibition [10] [%]	inhibition (Homo sapiens [11]) [%]	inhibition [12] [%]	inhibition [14] [%]	inhibition [15] [%]	GI50 (MDA-MB-435) [µM]	GI50 (K562) [µM]	SMILES	growth, % of control at 100 µM (MCF7) [%]	growth, % of control at 100 µM (SF-268) [%]	also measured
< 40	< 40	< 40	< 40	< 40	< 40	< 40	< 40	< 40	< 40	< 40	< 40	< 40	< 40			O=C1Cc2cnn(-c3ccccc3F)c2-c2ccccc2N1	66	98	
< 40	< 40	< 40	< 40	< 40	< 40	< 40	< 40	< 40	< 40	< 40	< 40	< 40	< 40			Cc1ccccc1-n1ncc2c1-c1ccccc1NC(=O)C2	64	98	
< 40	< 40	< 40	< 40	< 40	< 40	< 40	< 40	< 40	< 40	< 40	< 40	< 40	< 40			O=C1Cc2cnn(-c3ccccc3Cl)c2-c2ccccc2N1	66	71	
< 40	< 40	< 40	< 40	< 40	< 40	< 40	< 40	< 40	< 40	< 40	< 40	< 40	< 40			O=C1Cc2cnn(-c3ccccc3Br)c2-c2ccccc2N1	69	87	
< 40	< 40	< 40	< 40	< 40	< 40	< 40	< 40	< 40	< 40	< 40	< 40	< 40	< 40			O=C1Cc2cnn(-c3ccccc3)c2-c2ccccc2N1	55	90	inhibition [17]: < 40%
